This note sets out measurements from ChEMBL document CHEMBL4513216, “Probing the Open Global Health Chemical Diversity Library for Multistage-Active Starting Points for Next-Generation Antimalarials” (ACS Infect Dis, 2020).

SMILES strings stand for the structures.

This data set can be described thus: Toxicity liver stage against HepG2, at 10uM. Format: cell-based. The arrangement: test concentration 10 uM, cell line HepG2-A16-CD81EGFP. To be noted: human, HepG2-A16-CD81EGFP cells; read-out: INHIBITION
The method in brief: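 Uninfected HepG2-A16-CD81EGFP cells, 3 × 10^3 per well, 1536-well, plated on prespotted compound at 10 μM final, parasite-free screening media added to match infected plates; puromycin 10 μM positive, DMSO 0.5% negative; run in parallel with 48 h PbLuc assay at 37 °C, 5% CO2; viability by CellTiter-Glo luminescence, normalized to controls.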
In the case of `c1cncc(CN2CCO[C@@H]3CN(Cc4ccoc4)CC[C@@H]3C2)c1`, the cytotoxicity at 10 µM is -70.9%. The figure for `Cc1cc(CN2CCCC(C)(CO)C2)ccc1F` (configuration not stated) is -20.4%; for `CCc1nnc(CSc2ccccn2)o1` it is -2.98%; for `Cc1cc(NC(=O)CCN2CCn3c(C)nnc3C2)no1` it is 6.69%. Next, `CCC(NCCn1cc(C)cn1)C(=O)Nc1cc(C)on1` (configuration not stated): 4.52%; `CCCS(=O)(=O)N1CCC2(CCC(=O)N(CCc3ccncc3)C2)CC1`: -11.7%. The figure for `CC(C)c1n[nH]c(C2CN(C(=O)c3cc(C4CC4)on3)CCO2)n1` (configuration not stated) is -1.7%. In the case of `COc1ccccc1CC(=O)N1CCN(Cc2ccco2)C[C@@H]1C`, the cytotoxicity at 10 µM amounted to 2.08%.

For `Cc1ccc(-c2[nH]c3ccccc3c2C(=O)O)c(C)c1`, the cytotoxicity at 10 µM amounted to 12.3%. Next, `OCCN(Cc1ccccc1)Cc1nc(-c2ccc3c(c2)OCO3)no1`: 4.74%; `CCc1cc(C(F)(F)F)c2c(C3CCCN(C(=O)COC)C3)noc2n1` (configuration not stated): -17.6%. The figure for `COCCN1C(=O)[C@@H]2CC[C@H]1CN(c1nccc(C)n1)C2` is 9.73%. With `O=C(c1ccc2c(c1)OCCCO2)N1CCCCC1C1OCCO1` (configuration not stated), the cytotoxicity at 10 µM was -0.158%. The figure for `CN1CC(=O)N(c2ccsc2)CC12CCN(S(C)(=O)=O)C2` (configuration not stated) is -26.1%; for `Cc1csc2c(=O)n3c(nc12)CCN(C(=O)c1cccnc1)CC3` it is -2.09%; for `Cc1nnc(CN2CCCC(CCc3ccccc3C(F)(F)F)C2)o1` (configuration not stated) it is 3.67%. The figure for `Cc1c(C(N)=O)sc2nc(C(F)(F)F)ccc12` is -3.33%; for `CCOc1ccc(CN2CCCC(c3cc4ncccc4[nH]3)C2)cc1` (configuration not stated) it is 1.18%.

For the molecule `O=C1CSCN1Cc1nc(-c2ccc(N3CCCCC3)cc2)no1`, the cytotoxicity at 10 µM is -6.79%. Next, `Cc1ncc(CNC(=O)CCc2cccs2)c(C2CCCN2C)n1` (configuration not stated): -9.72%; `Cn1cc(S(=O)(=O)N2CCCC2CC(=O)c2cccs2)cn1` (configuration not stated): -8.08%. The figure for `COc1cccc(C)c1C(=O)N1C[C@@H](CN(C)C)[C@@H](CO)C1` is -10.4%; for `COCC(O)CN1CCC(=O)N(Cc2ccccc2)Cc2ccccc21` (configuration not stated) it is 1.19%; for `CCN1CCCCC1C(=O)N1CCC(OC2CCCC2)CC1` (configuration not stated) it is -20.6%. The figure for `COc1c(C2CCCN2C(=O)c2scnc2C)c(C)nn1C` (configuration not stated) is -1.49%; for `O=C(CN(Cc1cccc(F)c1)CC1CCCO1)N1CCCC1` (configuration not stated) it is -7.29%; for `COc1ncc(NCc2ccsc2)cc1C(N)=O` it is 1.25%. For `Cc1ccc(N2CCc3sc(C(=O)NCCN4CCCC4)cc32)nn1`, the cytotoxicity at 10 µM was -2.19%. Take `Cc1ccc(C)c(CS(=O)(=O)CC(=O)Nc2ccc(F)cc2F)c1`: the cytotoxicity at 10 µM was 3.28%. Turning to `CC(C)c1nccn1C(C)C(=O)N1CCN(c2ccccc2Cl)CC1` (configuration not stated), the cytotoxicity at 10 µM came out at 3.54%. Next, `CCc1ccc(C(=O)N2CCC(c3nncn3CC)CC2)s1`: -15.4%; `CCCS(=O)(=O)NC(=O)c1cc(C)n(-c2ccccc2)n1`: -7.21%. The figure for `COC(=O)[C@H]1C[C@@H](O)CCN1S(=O)(=O)c1c(C)cc(OC)c(C)c1C` is -16.2%; for `Cc1[nH]c2c(F)cccc2c1CC(=O)N1CCCC(N)CC1` (configuration not stated) it is 3.26%.

Regarding `Cc1csc(C(=O)N2CC[C@H](Oc3cccnc3C)[C@@H](O)CC2)c1`, the cytotoxicity at 10 µM was -10.7%.

With `O=C1CC(c2ccncc2)c2c(sc3c2CCCC3)N1` (configuration not stated), the cytotoxicity at 10 µM worked out at 5.57%.

On to `CN(C)c1nc2c(c(N(C)Cc3n[nH]c4c3CCCCC4)n1)CCNC2`, for which the cytotoxicity at 10 µM is 2.95%. The figure for `CC(Cn1cccn1)NCc1cccc(C#N)c1` (configuration not stated) is 5.19%; for `COc1c(C)cc(CNCc2ccnc(N3CCOCC3)c2)cc1C` it is 11.9%; for `CCc1cc(N[C@H](C(N)=O)[C@@H](C)CC)n2nccc2n1` it is 2.99%. With `COC1CCN(CCNc2ncc(Br)cc2C)CC1`, the cytotoxicity at 10 µM is -13.9%.

Turning to `O=C(c1cccn1Cc1cccs1)N1CCN2CCCCC2C1` (configuration not stated), the cytotoxicity at 10 µM was -7.42%. The figure for `OCCN1CC2(CCN(CC3CC3)CC2)c2ccccc21` is 6.4%; for `Cc1cccc(NC2CCN(C(=O)Nc3cc(F)cc(F)c3)CC2)n1` it is -0.961%. Take `N#CCCN(Cc1ccco1)C(=O)Cc1ccc(-n2cnnn2)cc1`: the cytotoxicity at 10 µM came out at 3.23%.

Turning to `CCc1nnc2n1CCN(c1nc3ccccc3o1)C2`, the cytotoxicity at 10 µM stood at 2.11%.

As for `Cc1cccc(CN2C[C@@H](CN3CCCN(C)CC3)C[C@H](CO)C2)n1`, the cytotoxicity at 10 µM was determined as 2.04%.

For the molecule `CCc1ccc(C2CC(=O)Nc3n[nH]cc32)o1` (configuration not stated), the cytotoxicity at 10 µM came to 0.0773%. The figure for `CN(Cc1nccn1C)C1CCCN(CCCc2ccccc2)C1` (configuration not stated) is 1.17%; for `Cc1cc(NC(=O)N2CCOCC2)nn1-c1ccccc1Cl` it is 11.1%. Regarding `CC(CCn1cccn1)N1CCC(n2cc(C(C)(C)N)nn2)CC1` (configuration not stated), the cytotoxicity at 10 µM is -4.78%. Regarding `Cn1nc(Br)nc1Sc1ccccc1NC(=O)C1CC1`, the cytotoxicity at 10 µM is 3.62%.

On to `CS(=O)(=O)NCCC(=O)NC1(c2ccc(F)cc2)CCCC1`, for which the cytotoxicity at 10 µM was -1.1%. For the molecule `CCN(CC)[C@@H]1CN(Cc2nccn2C)[C@@H]2CCCO[C@H]12`, the cytotoxicity at 10 µM came to 4.92%. The figure for `Cc1cc(NS(=O)(=O)c2ccc(Cl)s2)ccc1-n1cccc1C(=O)O` is 3.2%; for `C=C1C(C)(C)[C@@H]2CC[C@]1(C(=O)N1CCC(Cn3cc(CO)nn3)CC1)C2` it is -6.01%; for `COC1CCCN(C(=O)NCCCF)C1` (configuration not stated) it is 0.215%. As for `Cc1cc(C(F)(F)F)c2c(=O)n(Cc3cc(C)on3)n(C)c2n1`, the cytotoxicity at 10 µM worked out at 1.46%. Regarding `Cc1ccccc1CN1CCN(CC(=O)Nc2cccnc2)CC1`, the cytotoxicity at 10 µM was -2.82%. Next, `COc1cc2c(cc1OC)S(=O)(=O)N(Cc1ccccc1)C2=O`: 8.2%; `O=C(NCCc1nnc2n1CCC2)NCC1(c2ccccc2)CC1`: -7.35%; `O=C(O)COc1ccccc1CN1CCCC1c1ccncn1` (configuration not stated): -29.2%. Next, `O=C(c1sccc1C1CC1)N1CCCN(c2cccnn2)CC1`: -8.67%; `Cc1cccc2nc(C(=O)N3CCC4(CCC(=O)N(C)C4)CC3)c(F)n12`: -0.103%; `O=C(NCCc1ccccn1)[C@@H]1CC[C@@H]2[C@@H](CCN2Cc2ccoc2)O1`: 8.21%. The figure for `O=C(NCCCn1ccnc1)C1CCC(=O)N1Cc1cccs1` (configuration not stated) is -4.94%; for `Cn1ccnc1CN1CCC2(CCCN2c2ncccn2)CC1` it is 7.55%. Turning to `Cc1cccc(CN2CCc3c(COCC(=O)N(C)C)nn(C)c3C2)n1`, the cytotoxicity at 10 µM is -120%. Next, `COc1ccc(C)cc1CC(=O)N1CC[C@@]2(CCCO2)[C@@H](O)C1`: -1.47%; `Cc1cc(C(=O)N2CCCC(c3nc(C)no3)C2)on1` (configuration not stated): 6.93%; `CC(C1CC1)N(C)C(=O)CCn1cccn1` (configuration not stated): -2.37%. Next, `O=C(CN1CCOCC1)N1CCC2(CCCN(C3CCOCC3)C2=O)C1` (configuration not stated): -129%; `O=C(NC1CC1)c1cc(NC(=O)N2CCSCC2)ccc1Cl`: -22.5%. The figure for `CC(O)(CNC(=O)c1c(F)cccc1Cl)c1ccco1` (configuration not stated) is 2.22%; for `CC(Cc1cccnc1)Nc1ncnc2cccc(F)c12` (configuration not stated) it is 26.3%. Regarding `COc1cccc(C(=O)NC(C)CCN2CCOCC2)c1F` (configuration not stated), the cytotoxicity at 10 µM is -45.2%. For the molecule `CC(C)N(C)Cc1nnc2n1CCCN(c1cnccn1)C2`, the cytotoxicity at 10 µM came out at 0.0861%. In the case of `Cn1cnc(S(=O)(=O)NCC2(O)CCOc3ccccc32)c1` (configuration not stated), the cytotoxicity at 10 µM was 12%.

In the case of `CN1CCc2c(C#N)c(NCCCO)n3cnnc3c2C1`, the cytotoxicity at 10 µM stood at 8.71%.

Regarding `CC(NC(=O)c1ccnc(C2CC2)n1)C1(N2CCOCC2)CCCC1` (configuration not stated), the cytotoxicity at 10 µM turned out to be 4.21%. As for `CS(=O)(=O)CCN1CCC2(CCCN(C3CCOCC3)C2=O)C1` (configuration not stated), the cytotoxicity at 10 µM was -5.65%. `Cn1c(C2CCCCN2C(=O)CN2CCCC2=O)nc2ccccc21` (configuration not stated): the cytotoxicity at 10 µM is -0.62%. The figure for `Cc1[nH]ncc1C(=O)NCC(CO)Cc1ccc(Cl)cc1` (configuration not stated) is -0.0785%; for `COc1ccc(-n2c(COC(C)C)n[nH]c2=O)cc1` it is 3.45%; for `CN(C)c1ncc(I)c(C2CCCCN2C)n1` (configuration not stated) it is 1.74%. On to `COc1ccc(OCC(=O)NS(=O)(=O)c2cc(F)ccc2F)cc1`, for which the cytotoxicity at 10 µM is -19.5%. For the molecule `Cc1cnc(C(=O)N2CCCC(c3nccn3Cc3cscn3)C2)cn1` (configuration not stated), the cytotoxicity at 10 µM is -7.92%. `CCc1csc(CNc2cc(C)nc(-c3cccnc3)n2)n1`: the cytotoxicity at 10 µM worked out at 4.83%.

As to `O=C(Nc1ccccc1OC(F)F)C1=NN(c2ccccc2)C(=O)CN1`, the cytotoxicity at 10 µM was -3.58%. With `Cc1ccc(CC2CCCN2CC(=O)NCc2cccnc2)cc1` (configuration not stated), the cytotoxicity at 10 µM is -3.83%.

As to `CCn1nnc2c1C(COC)CN(C(=O)Cc1ccccn1)C2` (configuration not stated), the cytotoxicity at 10 µM was found to be 4.64%. Take `O=C([C@@H]1CCO[C@@H]2CCN(Cc3cccnc3)C[C@H]21)N1CCCCO1`: the cytotoxicity at 10 µM was -1.17%.

With `FC1(F)CCN(Cc2ccccn2)CC12CCN(c1cnccn1)C2` (configuration not stated), the cytotoxicity at 10 µM is -108%. The figure for `Cc1nc(C2CCNCC2)cc(N(C)CCc2cn[nH]c2)n1` is -1.54%; for `CCCc1nc(CN(C)CC2CCN(CCO)CC2)no1` it is 2.64%; for `CCN1CCN(C2CCN(Cc3nnc(C(C)(C)C)o3)CC2)C1=O` it is 3.8%. With `CCOc1cc(C(=O)N2CC=C(c3ccc(O)cc3)CC2)ccn1`, the cytotoxicity at 10 µM is -4.89%.
